This passage reports ED50, Time and pKa results from ChEMBL document CHEMBL3271940, “Monoquaternary neuromuscular blocking agents based on 1-tetralone and 1-indanone” (J Med Chem, 1976).

For data set [1], the species on record is Felis catus. As to the kind of experiment: Neuromuscular blocking activity in cat assessed as blockade of tibialis muscle twitches. The class given is functional. Summed up: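 The reported value is the dose that produced 50% blockade of muscle twitches, given ± standard error together with the number of determinations.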
For data set [2], the species on record is Felis catus. As to the kind of experiment: Neuromuscular blocking activity in cat assessed as time duration of action of blockade of tibialis muscle twitches at ED50. In kind it is functional.
A short description of data set [3]: Dissociation constant, pKa of the compound in water. In kind it is physicochemical.

By ED50 is commonly meant the midpoint of the dose-response relation. As to `C[N+](C)(C)c1ccc2c(c1)CC/C2=N\N.[I-]`, in the data set listed under Felis catus [1], the ED50 turned out to be 0.44 µmol/kg. Moreover, in the data set filed under Felis catus [2], the Time was found to be 10 min.

The pKa is the pH at which an ionisable group is half protonated. As to `C[N+](C)(C)c1ccc2c(c1)CCC/C2=N\N.[I-]`, the ED50 in the data set listed under Felis catus [1] worked out at 0.16 µmol/kg. This compound registered a pKa in data set [3] of 2.5. In addition, in the data set listed under Felis catus [2], the Time is listed as 5.2 min.

On to `C[N+](C)(C)c1ccc2c(c1)/C(=N/N)CCC2.[I-]`, for which the ED50 in the data set listed under Felis catus [1] is over 10 µmol/kg.

Consider `C[N+](C)(C)CCOC(=O)CCC(=O)OCC[N+](C)(C)C.[Cl-].[Cl-]` [SUCCINYLCHOLINE CHLORIDE], for which, in the data set listed under Felis catus [1], the ED50 was 0.1 µmol/kg. In addition, the Time in the data set filed under Felis catus [2] amounted to 4.4 min.

In the case of `C[N+](C)(C)c1ccc2c(c1)/C(=N/N)CC2.[I-]`, the ED50 in the data set listed under Felis catus [1] was 3.98 µmol/kg. For the same compound, in the data set listed under Felis catus [2], the Time was determined as 17.1 min.

On to `CN(C)/N=C1\CCCc2cc([N+](C)(C)C)ccc21.[I-]`, for which, in the data set listed under Felis catus [1], the ED50 was over 10 µmol/kg.

Turning to `C[N+](C)(C)c1cccc2c1CCC/C2=N\N.Cc1ccc(S(=O)(=O)[O-])cc1`, the ED50 in the data set filed under Felis catus [1] is over 10 µmol/kg.

Regarding `C[N+](C)(C)c1cccc2c1CC/C2=N\N.[I-]`, the ED50 in the data set listed under Felis catus [1] is over 10 µmol/kg.
